Measured values published in ChEMBL document CHEMBL1158827, “Free-radical-scavenging and xanthine oxidase inhibitory constituents from Stereospermum personatum” (J Nat Prod, 2005).
Activity calls are given as the source filed them. The rule behind the calls is not given here.

Tests used:
[1] = Antioxidant activity assessed as DPPH scavenging activity at 50 ug/ml; format: functional
Outline: (§1)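 Single-concentration screen at 50 µg/mL. Samples showing less than 10% activity at this level were not carried forward to IC50 or SC50 determination.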

[2] = target: T1, Xanthine dehydrogenase/oxidase (Homo sapiens, UniProt P47989); assay: Inhibition of xanthine oxidase at 50 ug/ml; outline: as §1
[3] = Antioxidant activity assessed as DPPH scavenging activity; format: functional
Outline: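 SC50 is the concentration scavenging 50% of the DPPH free radical under the assay conditions. It was obtained by linear regression over at least five concentrations, each in triplicate, and reported as the mean.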

[4] = target: T1, Xanthine dehydrogenase/oxidase; assay: Inhibition of xanthine oxidase
[5] = target: T1, Xanthine dehydrogenase/oxidase; assay: Inhibition of xanthine oxidase at 132 uM

T1 sequence (P47989 whole entry): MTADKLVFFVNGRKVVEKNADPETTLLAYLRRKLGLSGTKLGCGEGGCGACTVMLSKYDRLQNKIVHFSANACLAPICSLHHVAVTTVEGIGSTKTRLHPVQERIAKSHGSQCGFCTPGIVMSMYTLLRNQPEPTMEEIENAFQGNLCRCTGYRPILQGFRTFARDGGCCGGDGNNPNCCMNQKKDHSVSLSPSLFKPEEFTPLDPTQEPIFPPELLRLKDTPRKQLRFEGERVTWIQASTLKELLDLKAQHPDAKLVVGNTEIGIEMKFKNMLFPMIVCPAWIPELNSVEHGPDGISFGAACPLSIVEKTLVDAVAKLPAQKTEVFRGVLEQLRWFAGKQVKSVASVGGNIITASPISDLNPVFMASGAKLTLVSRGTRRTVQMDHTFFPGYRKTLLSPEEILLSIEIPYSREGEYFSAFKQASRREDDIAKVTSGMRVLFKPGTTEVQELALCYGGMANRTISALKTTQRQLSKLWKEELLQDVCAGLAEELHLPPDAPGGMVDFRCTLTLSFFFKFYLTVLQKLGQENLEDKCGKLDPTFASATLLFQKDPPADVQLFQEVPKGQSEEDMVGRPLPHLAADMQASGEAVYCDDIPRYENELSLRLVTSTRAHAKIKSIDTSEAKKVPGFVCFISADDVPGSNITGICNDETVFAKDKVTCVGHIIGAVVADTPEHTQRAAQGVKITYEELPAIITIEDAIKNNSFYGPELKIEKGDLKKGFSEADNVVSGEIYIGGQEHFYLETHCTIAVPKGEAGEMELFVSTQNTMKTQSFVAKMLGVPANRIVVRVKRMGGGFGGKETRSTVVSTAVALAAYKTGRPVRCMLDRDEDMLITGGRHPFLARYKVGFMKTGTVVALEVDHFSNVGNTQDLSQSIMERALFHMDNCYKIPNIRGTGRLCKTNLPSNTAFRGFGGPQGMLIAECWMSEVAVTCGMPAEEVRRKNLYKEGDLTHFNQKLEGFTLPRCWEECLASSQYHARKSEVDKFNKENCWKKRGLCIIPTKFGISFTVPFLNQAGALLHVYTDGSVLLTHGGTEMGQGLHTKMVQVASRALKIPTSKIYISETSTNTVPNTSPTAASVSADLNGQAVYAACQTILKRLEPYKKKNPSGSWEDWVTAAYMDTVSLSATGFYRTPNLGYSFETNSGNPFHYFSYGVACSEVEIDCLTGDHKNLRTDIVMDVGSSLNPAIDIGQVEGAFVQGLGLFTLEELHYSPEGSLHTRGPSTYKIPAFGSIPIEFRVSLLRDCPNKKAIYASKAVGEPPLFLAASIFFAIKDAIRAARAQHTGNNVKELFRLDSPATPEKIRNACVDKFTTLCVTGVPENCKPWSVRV

| Activity [2] | IC50 [4] [µM] | inhibition at 132 µM [5] [%] | SMILES | Activity [1] | SC50 [3] [µM] |
| --- | --- | --- | --- | --- | --- |
| Not Active |  |  | Cc1c(CCC(C)O)ccc2c1C(=O)c1ccccc1C2=O (stereo not drawn) [STEREQUINONE H] | inactive |  |
| Not Active |  |  | COc1cc(COC/C=C/c2cc(OC)c(OC)c(OC)c2)ccc1O |  | 7.58 |
|  | 111 |  | COc1cc(C[C@@H]2COC[C@@H]2C(O)c2ccc(O)c(OC)c2)ccc1O (stereo partly drawn) |  | 15.2 |
| Not Active |  |  | COc1ccc2c(c1)C(=O)C1(O)C(=CC3=C(C)CCC3=C1C)C2=O (stereo not drawn) [STEREQUINONE I] | inactive |  |
| Not Active |  |  | CC(=O)CCc1ccc2c(c1C)C(=O)c1ccccc1C2=O [STEREQUINONE F] | inactive |  |
|  | 101 |  | COc1cc([C@H]2c3cc(O)c(OC)cc3C[C@@](O)(CO)[C@@H]2CO)ccc1O |  | 17.4 |
|  |  | 23.6 | COc1cc(C[C@]2(O)CO[C@@H](c3ccc(O)c(OC)c3)[C@@H]2CO)ccc1O [OLIVIL] |  | 15.1 |
|  | 213 |  | COc1cc(C[C@@H](CO)[C@H](CO)Cc2ccc(O)c(OC)c2)ccc1O [(+)-SECOISOLARICIRESINOL] |  | 12.5 |
|  |  |  | Cc1c(C)c2c(c(C)c1O)CCC(C)(C(=O)O)O2 (stereo not drawn) |  | 15.9 |
| Not Active |  |  | CC1=CCc2c1cc1c(c2C)C(=O)c2ccccc2C1=O [STEREQUINONE A] | inactive |  |
| Not Active |  |  | COc1ccc2c(c1)C(=O)c1c(ccc(CCC(C)=O)c1C)C2=O [STEREQUINONE G] | inactive |  |
| Not Active |  |  | COc1cc(/C=C/C(=O)O)ccc1O [FERULATE] |  | 32.5 |
